Source: ChEMBL document CHEMBL4177753, “Structural Modification of Natural Product Ganomycin I Leading to Discovery of a α-Glucosidase and HMG-CoA Reductase Dual Inhibitor Improving Obesity and Metabolic Dysfunction in Vivo” (J Med Chem, 2018)
Calls of active or inactive are those of the source. The calls are words filed in the database; no cut-off is given here.

How the values were obtained:
[1] = target: T1, 3-hydroxy-3-methylglutaryl-coenzyme A reductase (Sus scrofa) (UniProt Q1W675); assay: (§1) Inhibition of pig liver microsomal HMG-CoA reductase by colorimetric method
T1 sequence (whole entry): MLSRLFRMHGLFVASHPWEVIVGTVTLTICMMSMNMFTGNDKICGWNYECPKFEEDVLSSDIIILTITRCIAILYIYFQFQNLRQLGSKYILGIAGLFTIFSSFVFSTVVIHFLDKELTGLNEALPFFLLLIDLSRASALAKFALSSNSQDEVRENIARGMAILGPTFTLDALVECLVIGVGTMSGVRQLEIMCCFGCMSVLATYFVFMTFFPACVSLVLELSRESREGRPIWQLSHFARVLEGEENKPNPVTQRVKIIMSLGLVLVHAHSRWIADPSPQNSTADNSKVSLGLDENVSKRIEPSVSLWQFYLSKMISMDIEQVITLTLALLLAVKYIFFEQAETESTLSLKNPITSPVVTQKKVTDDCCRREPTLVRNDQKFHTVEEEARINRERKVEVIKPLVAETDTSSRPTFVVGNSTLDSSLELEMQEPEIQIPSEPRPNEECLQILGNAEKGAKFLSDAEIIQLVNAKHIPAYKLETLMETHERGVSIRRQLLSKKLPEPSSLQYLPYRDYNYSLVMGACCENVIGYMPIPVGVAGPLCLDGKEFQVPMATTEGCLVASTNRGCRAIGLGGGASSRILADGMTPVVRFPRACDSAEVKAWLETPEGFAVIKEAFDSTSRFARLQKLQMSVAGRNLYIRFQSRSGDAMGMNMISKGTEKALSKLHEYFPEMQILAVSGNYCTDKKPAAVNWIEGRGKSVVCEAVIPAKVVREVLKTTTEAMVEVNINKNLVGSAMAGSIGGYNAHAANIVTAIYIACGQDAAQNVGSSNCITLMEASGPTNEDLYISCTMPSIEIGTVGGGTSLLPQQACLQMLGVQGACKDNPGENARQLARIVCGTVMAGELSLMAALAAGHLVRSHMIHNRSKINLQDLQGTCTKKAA
Procedure, shortened: (§2)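 Pig liver microsomal HMG-CoA reductase; compounds tested at several concentrations, each in triplicate; control uses phosphate buffer instead of compound, blank uses buffer instead of enzyme. Absorbance read at 405 nm; % inhibition from blank-corrected OD of test versus control; IC50 fitted from the inhibition-concentration series.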

[2] = target: T2, 3-hydroxy-3-methylglutaryl-coenzyme A reductase (Sus scrofa, UniProt Q1W675); assay: as §1; procedure, shortened: as §2
T2 sequence (Q1W675 whole entry): T1 sequence (whole entry)

[3] = AUC (0 to t) in Sprague-Dawley rat at 2 mg/kg, po; type: ADME, organism-based; conditions: in vivo
Procedure, shortened: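 Male Sprague-Dawley rats (n = 6, 0.21–0.23 kg), single oral dose 2.0 mg/kg. Orbital blood sampled 0–16 h into heparinized tubes. Plasma was protein-precipitated with methanol, with internal standard added. Quantified by UPLC-ESI(+)-QTOF-MS in SIM mode on a C18 column with a methanol/0.3% formic acid water gradient. Linear range 0.54–107 ng/ml.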

Mus musculus [4] = assay: Antiobesity activity in C57BL/6J DIO mouse assessed as reduction in weight gain at 3 mg/kg administered daily via oral gavage for 5 weeks relative to vehicle-treated control; type: functional; parameters: scale not given: the % may be the effect or the level left
Procedure, shortened: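 Male C57BL/6J mice on high-fat diet, n = 8 per group, grouped by blood glucose and body weight. Daily oral gavage at 0.3, 1.0 or 3.0 mg/kg in soybean vehicle for 5 weeks. Vehicle groups were on normal diet and on high-fat diet.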

Mus musculus [5] = assay: Hypolipidemic activity in ob/ob mouse assessed as decrease in plasma LDL-C levels at 1 mg/kg administered daily via oral gavage for 31 days relative to vehicle-treated control; type: functional; parameters: scale not given: the % may be the effect or the level left
Mus musculus [6] = assay: Hypolipidemic activity in ob/ob mouse assessed as decrease in liver total cholesterol levels at 0.3 to 3 mg/kg administered daily via oral gavage for 31 days; type: functional, organism-based
Mus musculus [7] = assay: Hypolipidemic activity in antibiotic-treated ob/ob mouse assessed as decrease in plasma total cholesterol levels at 3 mg/kg administered daily via oral gavage for 3 weeks; type: functional, organism-based
Procedure, shortened: (§3)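 Male ob/ob mice pretreated three weeks with ampicillin (1 g/L), vancomycin, neomycin, gentamycin and erythromycin. Groups of n = 8 given 3.0 mg/kg/day orally in soybean vehicle versus vehicle. Plasma and hepatic lipids, fasting glucose, OGTT (glucose 2 g/kg after overnight fast) and HbA1c measured.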

Mus musculus [8] = assay: Hypolipidemic activity in antibiotic-treated ob/ob mouse assessed as decrease in plasma LDL-C levels at 3 mg/kg administered daily via oral gavage for 3 weeks; type: functional, organism-based; procedure, shortened: as §3

With `CC(C)=CCC/C(C)=C/CCC1=C[C@H](c2ccc(C(C)(C)C)cc2)OC1=O` the inhibition [1] was “Dose-dependent effect”, the IC50 [2] was 5.82 µM and the AUC(0-t) [3] was 274 ng·h/mL. For the same compound, the Activity (Mus musculus [4]) was 25.4%, the Activity (Mus musculus [5]) was 43% and the Activity (Mus musculus [6]) was “Active”. The Activity (Mus musculus [7]) was “inactive” and the Activity (Mus musculus [8]) was “inactive”.
